Measured values: ChEMBL document CHEMBL4689842, “EUbOPEN Chemogenomics Library wave 1” (2021)
Values joined by “and” are separate entries in the source; they are usually repeats but may differ in a detail not shown here. Equal values may be shown once.

Tested on: HEK-293T
Assay: Multiplex assay against HEK293T;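 for Population Tubulin-Different-Phenotype (%): share of the cells with healthy nuclei that show this phenotype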
Type: toxicity, cell-based
Conditions: human
Method in brief: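 Four dyes were applied at seeding to live cells: Hoechst33342, BioTracker Green Microtubule Cytoskeleton Dye, MitoTracker Red and Annexin V Alexa Fluor 680. Imaging after compound addition used a CQ1 microscope at 37°C and 5% CO2. CellPathfinder machine-learning gating then sorted cells into Hoechst high-intensity objects or normal cells, normal cells into healthy, pyknosed or fragmented nuclei, and pyknosed cells into mitotic or apoptotic, with tubulin, mitochondrial-mass and membrane-permeability phenotypes given as per cents of healthy-nucleus cells.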

[1] = 12 h, 1 µM, compound concentration 1 uM, replicate 1
[2] = 12 h, 1 µM, compound concentration 1 uM, replicate 2
[3] = 12 h, 10 µM, compound concentration 10 uM, replicate 1
[4] = 12 h, 10 µM, compound concentration 10 uM, replicate 2
[5] = 24 h, 1 µM, compound concentration 1 uM, replicate 1
[6] = 24 h, 1 µM, compound concentration 1 uM, replicate 2
[7] = 24 h, 10 µM, compound concentration 10 uM, replicate 1
[8] = 24 h, 10 µM, compound concentration 10 uM, replicate 2

For C=CC(=O)Nc1cccc(Oc2nc(Nc3ccc(N4CCN(C)CC4)cc3OC)ncc2Cl)c1, the “Population Apoptotic (%)” value [1] was 22%, the “Population Fragmented Nuclei (%)” value [1] was 21% and the “Population Healthy Nuclei (%)” value [1] was 27%. For the same compound, the “Population Hoechst High Intensity Objects (%)” value [1] was 18%, the “Population Membrane Permeable-Phenotype (%)” value [1] was 13% and the “Population Mitochondria Different-Phenotype (%)” value [1] was 25%. For the same compound, the “Population Mitotic Cells (%)” value [1] was 77%, the “Population Normal (%)” value [1] was 81% and the “Population Pyknosed Nuclei (%)” value [1] was 50%. The “Population Tubulin-Different-Phenotype (%)” value [1] was 77%, the “Total Cell Count” value [1] was 425 and the “Population Apoptotic (%)” value [2] was 11%. The “Population Fragmented Nuclei (%)” value [2] was 4%, the “Population Healthy Nuclei (%)” value [2] was 70% and the “Population Hoechst High Intensity Objects (%)” value [2] was 7%. For the same compound, the “Population Membrane Permeable-Phenotype (%)” value [2] was 11%, the “Population Mitochondria Different-Phenotype (%)” value [2] was 54% and the “Population Mitotic Cells (%)” value [2] was 88%. For the same compound, the “Population Normal (%)” value [2] was 92%, the “Population Pyknosed Nuclei (%)” value [2] was 25% and the “Population Tubulin-Different-Phenotype (%)” value [2] was 98%. The “Total Cell Count” value [2] was 1025, the “Population Apoptotic (%)” value [3] was 16% and the “Population Fragmented Nuclei (%)” value [3] was 10%. For the same compound, the “Population Healthy Nuclei (%)” value [3] was 70%, the “Population Hoechst High Intensity Objects (%)” value [3] was 12% and the “Population Membrane Permeable-Phenotype (%)” value [3] was 3%. For the same compound, the “Population Mitochondria Different-Phenotype (%)” value [3] was 8%, the “Population Mitotic Cells (%)” value [3] was 83% and the “Population Normal (%)” value [3] was 87%. For the same compound, the “Population Pyknosed Nuclei (%)” value [3] was 18%, the “Population Tubulin-Different-Phenotype (%)” value [3] was 18% and the “Total Cell Count” value [3] was 722. The “Population Apoptotic (%)” value [4] was 8%, the “Population Fragmented Nuclei (%)” value [4] was 7% and the “Population Healthy Nuclei (%)” value [4] was 86%. The “Population Hoechst High Intensity Objects (%)” value [4] was 3%, the “Population Membrane Permeable-Phenotype (%)” value [4] was 4% and the “Population Mitochondria Different-Phenotype (%)” value [4] was 15%. The “Population Mitotic Cells (%)” value [4] was 91%, the “Population Normal (%)” value [4] was 96% and the “Population Pyknosed Nuclei (%)” value [4] was 6%. The “Population Tubulin-Different-Phenotype (%)” value [4] was 16%, the “Total Cell Count” value [4] was 1384 and the “Population Apoptotic (%)” value [5] was 36%. The “Population Fragmented Nuclei (%)” value [5] was 23%, the “Population Healthy Nuclei (%)” value [5] was 33% and the “Population Hoechst High Intensity Objects (%)” value [5] was 16%. For the same compound, the “Population Membrane Permeable-Phenotype (%)” value [5] was 10%, the “Population Mitochondria Different-Phenotype (%)” value [5] was 49% and the “Population Mitotic Cells (%)” value [5] was 63%. The “Population Normal (%)” value [5] was 83%, the “Population Pyknosed Nuclei (%)” value [5] was 43% and the “Population Tubulin-Different-Phenotype (%)” value [5] was 78%. For the same compound, the “Total Cell Count” value [5] was 379, the “Population Apoptotic (%)” value [6] was 13% and the “Population Fragmented Nuclei (%)” value [6] was 8%. For the same compound, the “Population Healthy Nuclei (%)” value [6] was 76%, the “Population Hoechst High Intensity Objects (%)” value [6] was 7% and the “Population Mitochondria Different-Phenotype (%)” value [6] was 36%. The “Population Mitotic Cells (%)” value [6] was 86%, the “Population Normal (%)” value [6] was 92% and the “Population Pyknosed Nuclei (%)” value [6] was 14%. The “Population Tubulin-Different-Phenotype (%)” value [6] was 89%, the “Total Cell Count” value [6] was 1188 and the “Population Apoptotic (%)” value [7] was 8%. For the same compound, the “Population Fragmented Nuclei (%)” value [7] was 11%, the “Population Healthy Nuclei (%)” value [7] was 79% and the “Population Hoechst High Intensity Objects (%)” value [7] was 8%. The “Population Membrane Permeable-Phenotype (%)” value [7] was 11%, the “Population Mitochondria Different-Phenotype (%)” value [7] was 5% and the “Population Mitotic Cells (%)” value [7] was 92%. The “Population Normal (%)” value [7] was 91%, the “Population Pyknosed Nuclei (%)” value [7] was 8% and the “Population Tubulin-Different-Phenotype (%)” value [7] was 23%. The “Total Cell Count” value [7] was 923, the “Population Apoptotic (%)” value [8] was 2% and the “Population Fragmented Nuclei (%)” value [8] was 18%. The “Population Healthy Nuclei (%)” value [8] was 78%, the “Population Hoechst High Intensity Objects (%)” value [8] was 2% and the “Population Membrane Permeable-Phenotype (%)” value [8] was 7%. The “Population Mitochondria Different-Phenotype (%)” value [8] was 2%, the “Population Mitotic Cells (%)” value [8] was 97% and the “Population Normal (%)” value [8] was 97%. The “Population Pyknosed Nuclei (%)” value [8] was 3%, the “Population Tubulin-Different-Phenotype (%)” value [8] was 12% and the “Total Cell Count” value [8] was 2281.

In the case of Cc1nc(N2CC[C@H](O)C2)ncc1-c1cc(C(F)(F)F)cc2[nH]ncc12, the “Population Apoptotic (%)” value [1] was 20%, the “Population Fragmented Nuclei (%)” value [1] was 9% and the “Population Healthy Nuclei (%)” value [1] was 70%. For the same compound, the “Population Hoechst High Intensity Objects (%)” value [1] was 7%, the “Population Membrane Permeable-Phenotype (%)” value [1] was 3% and the “Population Mitochondria Different-Phenotype (%)” value [1] was 7%. The “Population Mitotic Cells (%)” value [1] was 79%, the “Population Normal (%)” value [1] was 92% and the “Population Pyknosed Nuclei (%)” value [1] was 20%. The “Population Tubulin-Different-Phenotype (%)” value [1] was 5%, the “Total Cell Count” value [1] was 628 and the “Population Apoptotic (%)” value [2] was 8%. For the same compound, the “Population Fragmented Nuclei (%)” value [2] was 7%, the “Population Healthy Nuclei (%)” value [2] was 87% and the “Population Hoechst High Intensity Objects (%)” value [2] was 2%. For the same compound, the “Population Membrane Permeable-Phenotype (%)” value [2] was 1%, the “Population Mitochondria Different-Phenotype (%)” value [2] was 10% and the “Population Mitotic Cells (%)” value [2] was 91%. The “Population Normal (%)” value [2] was 97%, the “Population Pyknosed Nuclei (%)” value [2] was 4% and the “Population Tubulin-Different-Phenotype (%)” value [2] was 9%. For the same compound, the “Total Cell Count” value [2] was 1293, the “Population Apoptotic (%)” value [3] was 24% and the “Population Fragmented Nuclei (%)” value [3] was 11%. The “Population Healthy Nuclei (%)” value [3] was 70%, the “Population Hoechst High Intensity Objects (%)” value [3] was 9% and the “Population Membrane Permeable-Phenotype (%)” value [3] was 4%. The “Population Mitochondria Different-Phenotype (%)” value [3] was 4%, the “Population Mitotic Cells (%)” value [3] was 75% and the “Population Normal (%)” value [3] was 90%. The “Population Pyknosed Nuclei (%)” value [3] was 18%, the “Population Tubulin-Different-Phenotype (%)” value [3] was 3% and the “Total Cell Count” value [3] was 699. The “Population Apoptotic (%)” value [4] was 5%, the “Population Fragmented Nuclei (%)” value [4] was 7% and the “Population Healthy Nuclei (%)” value [4] was 88%. For the same compound, the “Population Hoechst High Intensity Objects (%)” value [4] was 1%, the “Population Membrane Permeable-Phenotype (%)” value [4] was 1% and the “Population Mitochondria Different-Phenotype (%)” value [4] was 8%. For the same compound, the “Population Mitotic Cells (%)” value [4] was 94%, the “Population Normal (%)” value [4] was 98% and the “Population Pyknosed Nuclei (%)” value [4] was 4%. The “Population Tubulin-Different-Phenotype (%)” value [4] was 4%, the “Total Cell Count” value [4] was 1684 and the “Population Apoptotic (%)” value [5] was 22%. The “Population Fragmented Nuclei (%)” value [5] was 7%, the “Population Healthy Nuclei (%)” value [5] was 79% and the “Population Hoechst High Intensity Objects (%)” value [5] was 5%. For the same compound, the “Population Membrane Permeable-Phenotype (%)” value [5] was 5%, the “Population Mitochondria Different-Phenotype (%)” value [5] was 4% and the “Population Mitotic Cells (%)” value [5] was 77%. For the same compound, the “Population Normal (%)” value [5] was 94%, the “Population Pyknosed Nuclei (%)” value [5] was 12% and the “Population Tubulin-Different-Phenotype (%)” value [5] was 11%. The “Total Cell Count” value [5] was 702, the “Population Apoptotic (%)” value [6] was 3% and the “Population Fragmented Nuclei (%)” value [6] was 17%. For the same compound, the “Population Hoechst High Intensity Objects (%)” value [6] was 2%, the “Population Membrane Permeable-Phenotype (%)” value [6] was 4% and the “Population Mitochondria Different-Phenotype (%)” value [6] was 3%. For the same compound, the “Population Mitotic Cells (%)” value [6] was 96%, the “Population Normal (%)” value [6] was 97% and the “Population Pyknosed Nuclei (%)” value [6] was 2%. The “Population Tubulin-Different-Phenotype (%)” value [6] was 14%, the “Total Cell Count” value [6] was 1975 and the “Population Apoptotic (%)” value [7] was 28%. For the same compound, the “Population Fragmented Nuclei (%)” value [7] was 10%, the “Population Healthy Nuclei (%)” value [7] was 80% and the “Population Hoechst High Intensity Objects (%)” value [7] was 5%. The “Population Membrane Permeable-Phenotype (%)” value [7] was 12%, the “Population Mitochondria Different-Phenotype (%)” value [7] was 1% and the “Population Mitotic Cells (%)” value [7] was 71%. For the same compound, the “Population Normal (%)” value [7] was 94%, the “Population Pyknosed Nuclei (%)” value [7] was 9% and the “Population Tubulin-Different-Phenotype (%)” value [7] was 6%. The “Total Cell Count” value [7] was 840, the “Population Apoptotic (%)” value [8] was 6% and the “Population Fragmented Nuclei (%)” value [8] was 21%. For the same compound, the “Population Healthy Nuclei (%)” value [8] was 75%, the “Population Hoechst High Intensity Objects (%)” value [8] was 2% and the “Population Membrane Permeable-Phenotype (%)” value [8] was 5%. The “Population Mitotic Cells (%)” value [8] was 93%, the “Population Normal (%)” value [8] was 97% and the “Population Pyknosed Nuclei (%)” value [8] was 2%. For the same compound, the “Population Tubulin-Different-Phenotype (%)” value [8] was 5% and the “Total Cell Count” value [8] was 2845.

With CN(c1ccccc1CNc1nc(Nc2ccc3c(c2)CC(=O)N3)ncc1C(F)(F)F)S(C)(=O)=O the “Population Apoptotic (%)” value [3] was 20% and 22%, the “Population Fragmented Nuclei (%)” value [3] was 24% and 17% and the “Population Healthy Nuclei (%)” value [3] was 40% and 71%. The “Population Hoechst High Intensity Objects (%)” value [3] was 21% and 10%, the “Population Membrane Permeable-Phenotype (%)” value [3] was 10% and the “Population Mitotic Cells (%)” value [3] was 80% and 77%. The “Population Normal (%)” value [3] was 78% and 89%, the “Population Pyknosed Nuclei (%)” value [3] was 35% and the “Total Cell Count” value [3] was 538 and 612. For the same compound, the “Population Apoptotic (%)” value [4] was 17%, the “Population Fragmented Nuclei (%)” value [4] was 3% and 5% and the “Population Healthy Nuclei (%)” value [4] was 85% and 90%. For the same compound, the “Population Membrane Permeable-Phenotype (%)” value [4] was 5% and 1%, the “Population Mitochondria Different-Phenotype (%)” value [4] was 37% and the “Population Mitotic Cells (%)” value [4] was 82%. The “Population Normal (%)” value [4] was 92% and 97%, the “Population Pyknosed Nuclei (%)” value [4] was 10% and 4% and the “Total Cell Count” value [4] was 896 and 1228. For the same compound, the “Population Apoptotic (%)” value [7] was 23% and 26%, the “Population Fragmented Nuclei (%)” value [7] was 24% and 15% and the “Population Healthy Nuclei (%)” value [7] was 40% and 78%. The “Population Hoechst High Intensity Objects (%)” value [7] was 17% and 10%, the “Population Membrane Permeable-Phenotype (%)” value [7] was 4% and 9% and the “Population Mitotic Cells (%)” value [7] was 76% and 73%. For the same compound, the “Population Normal (%)” value [7] was 82% and 89%, the “Total Cell Count” value [7] was 531 and 582 and the “Population Apoptotic (%)” value [8] was 17% and 15%. The “Population Healthy Nuclei (%)” value [8] was 83%, the “Population Hoechst High Intensity Objects (%)” value [8] was 8% and 4% and the “Population Membrane Permeable-Phenotype (%)” value [8] was 3% and 2%. For the same compound, the “Population Mitochondria Different-Phenotype (%)” value [8] was 41%, the “Population Mitotic Cells (%)” value [8] was 82% and 84% and the “Population Normal (%)” value [8] was 91% and 95%. The “Total Cell Count” value [8] was 898 and 1570.
